Measurements published in ChEMBL document CHEMBL4513216, “Probing the Open Global Health Chemical Diversity Library for Multistage-Active Starting Points for Next-Generation Antimalarials” (ACS Infect Dis, 2020).

Test: Toxicity liver stage against HepG2, at 10uM
Assay type: cell-based
Set-up: test concentration 10 uM, cell line HepG2-A16-CD81EGFP
Details: human, HepG2-A16-CD81EGFP cells; read-out: INHIBITION
How it was run: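 Uninfected HepG2-A16-CD81EGFP cells, 3 × 10^3 per well, 1536-well, plated on prespotted compound at 10 μM final, parasite-free screening media added to match infected plates; puromycin 10 μM positive, DMSO 0.5% negative; run in parallel with 48 h PbLuc assay at 37 °C, 5% CO2; viability by CellTiter-Glo luminescence, normalized to controls.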

Structure (SMILES) | cytotoxicity at 10 µM [%]
CN(C)S(=O)(=O)N1C[C@H]2CC[C@@H](C1)N(Cc1ccc(F)c(F)c1)C2 | 1.05
Cc1nc(C)n(CC2CN(CC(=O)Nc3nccs3)CCO2)n1 (stereo not given) | -13.8
O=C(COCc1ccccc1Cl)N1CCCC(n2cccn2)C1 (stereo not given) | 10
NC(=O)CNC(=O)c1ccc(CNCc2ccc(Cl)cc2Cl)cc1 | -41.5
Cc1nn(CC(=O)N2CCN(Cc3cccnc3)CC2)c(C)c1Cl | 0.612
COc1cc(C)c(C(C)NC(=O)c2cccnc2N(C)C)cc1OC (stereo not given) | 1.25
COCCN1CCOCC12CCN(C(=O)c1ccoc1)CC2 | -84.6
COc1cc(NCc2cccnc2)c(-c2nn[nH]n2)cc1OC | 7.88
CN(C)C(=O)NCC(=O)N1CCCC2(CCC(=O)N(CC3CC3)C2)C1 (stereo not given) | -8.38
COCc1ccccc1CNC(=O)CN1CCCC1c1noc(C)n1 (stereo not given) | 1.13
O=C(c1cnccn1)N1CCn2cnc(COCC3CC3)c2C1 | 7.14
CNc1nc(CNC(=O)Nc2ccccc2SC)cs1 | -7.95
COc1cccc(-c2noc(C3CCN(Cc4ccncc4)C3)n2)c1 (stereo not given) | 25.9
Cc1ccccc1[C@@H]1CN(CCCS(=O)(=O)N(C)C)C[C@H]1C(=O)O | -5.51
COc1cccc(OCC(=O)NS(=O)(=O)c2cc(F)ccc2F)c1 | 7.53
CN(C1CCCN(c2ccccn2)C1)S(=O)(=O)N1CCOCC1 (stereo not given) | 8.09
CCc1cc(N(C)Cc2noc(CC(C)C)n2)ncn1 | 7.18
Cc1ccc(Cl)cc1N1CCC(CNC(=O)Cn2cccn2)C1 (stereo not given) | -6.72
CCc1cc(C(=O)NCC2CCN(Cc3cccc(C)n3)C2)on1 (stereo not given) | 7.69
CN(Cc1csc(-c2cccs2)n1)Cc1cccnc1N | -1.06
Cn1cccc1-c1nnc(C2(c3ccc4c(c3)OCO4)CCOCC2)o1 | 20.3
CC(=O)N[C@H]1CCN(C(=O)c2cc(Cn3cnc4ccccc43)[nH]n2)C1 | -1.91

Structure (SMILES) | cytotoxicity at 10 µM [%]
COc1cc(N2CCC(c3nccn3CCCN(C)C)CC2)nc(N)n1 | -7.41
c1ccc(C2(CNCc3cnc(N4CCOCC4)nc3)CC2)cc1 | -0.813
CN(C(=O)c1ccc(-n2ncc(C#N)c2N)cc1)C1CCCC1 | -5.1
COCCN(C)Cc1cc(Cl)ccc1OCC(O)CN1CCCCCC1 (stereo not given) | 1.76
COCC(=O)N[C@H](C)c1onc(-c2ccc(Cl)cc2)c1C(=O)O | -5.61
CN(C)CCNC(=O)Cc1cccc(I)c1 | -3.23
Cc1ccc2c(c1)c(C)cc(=O)n2CCC(=O)O | -5.6
CCOC1CCN(C(=O)c2ccc(-c3cccc(C)c3)[nH]c2=O)CC1 | 3.08
CN1CCN(C(=O)c2cc(-c3cnc(N4CCCC4)nc3)cn2C)CC1 | -1.43
c1cc(-c2c[nH]c([C@@H]3COCCN3C3CCCCC3)n2)ccn1 | 7.66
CCc1nnc2n1CCN(CC(=O)Nc1cc(C)nn1C)C2 | 6.98
O=C(c1cc(-c2ccn(CC3CC3)n2)n2ccccc12)N1CCOCC1 | 9.76
CCc1ncc(CN(C)C2CCN(c3sccc3C#N)C2=O)s1 (stereo not given) | -0.876
COCc1ncn2c1CN(S(=O)(=O)c1cccc(OC)c1)CC2 | 3.47
Nc1nccc(N2CCCC(CO)(CCOc3ccccc3)C2)n1 (stereo not given) | 46.7
CC(=O)N1CCSCC1c1ccc(C)o1 (stereo not given) | -0.872
O=C(NCCO)C1(Cc2ccccc2-c2ccncc2)CCOCC1 | 2.27
O=C(COCc1ccccc1)N1CCCn2cncc2C1 | 0.375
N[C@@H](Cc1ccccc1)c1nnc(S(=O)(=O)Cc2ccc(Cl)cc2)o1 | 14.2
CCS(=O)(=O)CCCOc1nc(-c2ccccc2Cl)no1 | -6.14
CCCc1nc(N(C)CCc2noc(C(C)C)n2)c2cnn(C)c2n1 | 3.86
Cc1cc(CN2CCc3nn(C(C)C)c(=O)cc3C2)no1 | -13.8

Structure (SMILES) | cytotoxicity at 10 µM [%]
O=C(O)[C@]12CCCN(Cc3cccs3)C[C@H]1CN(c1ncccn1)C2 | 7.58
Cc1noc(C)c1CN1CCO[C@H]2CN(Cc3cncn3C)C[C@H]21 | -1.62
COCCNc1ncc(-c2cc(C)no2)c(-c2ccco2)n1 | 13.4
CN1CCCNC(=O)C12CCN(C(=O)c1ccc3[nH]cnc3c1)CC2 | -1.16
CCn1cc(-c2cc(-c3ccn(C)c3)nc(N)c2C#N)cc1C#N | 2.11
CN1CCCN(C(=O)c2nnn(-c3ccc(C(F)(F)F)cc3)n2)CC1 | -7.37
Cc1nc(C)n(CC2CCCN2CCC(=O)NC2CCCC2)n1 (stereo not given) | -10.4
CCNC(=O)N1CCC2(CC1)CCn1c(-c3ccccc3)cnc12 | -8.19
COc1nc(C)c(C(=O)N2CCC(C(O)Cc3ccccc3)CC2)s1 (stereo not given) | 4.18
CC(C)(O)CN1CCN(C(=O)COC2CCCCC2)CC1 | -2.77
CCn1ccnc1CN1CCN(c2nc(C)cc(OC)n2)CC1 | -5.48
CC(C)c1ncncc1C(=O)NCCN1CCCS1(=O)=O | -8.98
CCCc1cc(N2CCCC2Cn2nc(C)nc2C)n2ncnc2n1 (stereo not given) | -0.82
Cn1cnnc1SC1CCc2ccccc2NC1=O (stereo not given) | -0.373
CC(Cn1cccn1)NCc1csc(-c2ccsc2)n1 (stereo not given) | -3.96
Cc1nn(C)c(C)c1C1CCCN1Cc1nc(-c2cccs2)no1 (stereo not given) | -9.43
CNC(=O)CCNC(=O)c1ccccc1N1CCOCC1 | 2.29
Cc1ccc(CCNC(=O)Cn2nc(C)n(Cc3ccccc3)c2=O)o1 | 1.33
Cc1cc(F)ccc1C(=O)N1C[C@@H]2COC[C@]2(CN(C)C)C1 | -142
CSCCN1C(=O)CC(C)(c2ccc(Br)cc2)C1=O (stereo not given) | -8.98
CN(C)CCN1CCC2[C@@H]1CCN2Cc1ccc2c(c1)OCO2 (stereo not given in full) | -4.28
CCNC(=O)CCc1c(C)nc2cc(O)nn2c1C | -12.6

Structure (SMILES) | cytotoxicity at 10 µM [%]
CC(C)C1CN(c2nccc(N)n2)CCC(=O)N1Cc1ccc(F)cc1 (stereo not given) | -5.04
COCCc1ncc(CNC2(c3ccc(Cl)cc3Cl)CC2)cn1 | -15.8
CN(C)c1cc(CNC(=O)Nc2nncs2)ccn1 | -20.5
CC(C)Oc1cc(N2C[C@@H](C)O[C@@H](C)C2)nc(N)n1 | -9.15
CC(C)CN(Cc1nc2c(cnn2C)c(=O)[nH]1)CC(C)C | -5.36
CCCc1nc(C(=O)N2CCN(S(=O)(=O)CC)CC2)cs1 | -14.5
N#CCCCOc1cccnc1NC(=O)CC1CCCCC1 | 21.9
FC(F)Oc1ccc(CNCc2cc(Cl)c3c(c2)OCO3)cc1 | 2.63
Cc1cc(C)n(CC2CN(CCOc3cccc(F)c3)CCO2)n1 (stereo not given) | -7.44
O=C(COCC(F)(F)F)NS(=O)(=O)c1ccc2c(c1)OCCCO2 | -6.8
COc1ccc(CN2CCO[C@H]3[C@H](OCc4ccncc4)CC[C@@H]32)cc1 | -30.9
CCCn1nccc1C(=O)Nc1ncc(C)s1 | 8.05
CCc1nn(C)c2[nH]nc(NC(=O)c3cccnc3OCC(C)C)c12 | 3.94
COCCCN1CC2(CCC1=O)CCN(Cc1cc(C)no1)CC2 | 4.08
CCCc1nnc2sc(C3CCN(C4CCN(C)CC4)CC3)nn12 | -10.6
CN(C(=O)c1ncn2c1CN(C)S(=O)(=O)c1ccccc1-2)C1CC1 | -131
Cc1ncc(CC(=O)N2CCC(N3C[C@@H](C)O[C@@H](C)C3)CC2)c(=O)[nH]1 | 3.26
Cc1nn(C)c(N(C)C)c1CNCc1ccnc(N2CCOCC2)c1 | -13
O=S(=O)(NCc1ccccc1)N1CCCN(c2ccncc2)CC1 | -11
COCC(c1cccc(C(F)(F)F)c1)N(C)C(=O)c1cnccn1 (stereo not given) | -11.7
c1cn2c(n1)CN(C1CCOCC1)CC(CN1CCCC1)C2 (stereo not given) | -0.123
Cc1csc(NC(=O)C2(C)CN(C)CCO2)n1 (stereo not given) | -3.67

Structure (SMILES) | cytotoxicity at 10 µM [%]
CC(C)CNC(=O)C[S+]([O-])Cc1csc(C2CCCCC2)n1 (stereo not given) | -48.5
CCC(C)N(Cc1c[nH]c(C)n1)Cc1ccccc1Cl (stereo not given) | 24.2
O=C(Cc1ccc2c(c1)CCCC2)NCCNc1cnccn1 | -0.882
CCOc1cc(/C=C/c2ncc(C(=O)O)s2)cc(Br)c1O | -4.49
COCCNC(=O)N1CCN(C(=O)c2nsc3ccc(C)cc23)CC1 | 7
Fc1ccc(CN[C@@H]2COC[C@H]2c2ccc(F)cc2)cc1 | 2.57
CC(C)NC(=O)N1CC[C@@H]2CN(Cc3ccccc3)S(=O)(=O)[C@@H]2CC1 | 9.62
CCN(CC)CCNC(=O)c1cnc(C(C)(C)C)s1 | -8.94
CN1CCC/C1=N\S(=O)(=O)c1ccc(NC(=O)c2ccsc2)cc1 | 6.49
COC(=O)CC1CN(Cc2ccn(-c3ccc(F)cc3)n2)CCO1 (stereo not given) | -7.83
Cc1nn(C)c(N(C)C)c1CNCc1ccc(OCCN(C)C)cc1 | -4.89
CC[C@H]1CN2CC[C@H]1C[C@@H]2CNCc1ccc2c(c1)OCO2 | -5.9
Cc1ccc2c(n1)N(CCn1cccn1)CCN(C(=O)CC1CC1)C2 | -5.58
CC1(C)COCCN1C(=O)CCc1nc(-c2ccc(Cl)cc2)no1 | 25.4
CN(C)CCN1CCC2(CCCN(C(=O)C3CCC3)C2)CC1 | 4.38
CCc1nc(C2CCCN2Cc2nc(C(C)(C)C)no2)no1 (stereo not given) | 12.9
Cn1cc(C2COC3(CCN(C(=O)c4ccn(C)n4)CC3)C2)cn1 (stereo not given) | -66.5
CN1C(=O)CC(c2cnn(C)c2)C12CCN(C(=O)c1ccncc1)CC2 (stereo not given) | -84.4
O=S(=O)(NCC1CCOC1)N1CCc2ccccc2C1 (stereo not given) | -4.06
CNC(=O)c1ccc(C2CCCN(C(=O)c3c(C)noc3C)C2)nc1 (stereo not given) | -9.88
CCc1cnc(C)nc1NCCc1nc(N)cc(O)n1 | -0.264
Cc1nc(-c2cccc(Cl)c2)n(CC(=O)NCC2CCCO2)c(=O)c1C (stereo not given) | -7.04
